The list is not random: actives were taken first. Their share in the collection is about 27%.
HIV Rev-RRE inh: HIV-1 Rev-RRE binding inhibitors, primary screen, biochemical, FRET, protein-RNA interaction; Rev peptide-RRE RNA binding; inhibition, % at 8 µM; hit rate 0.79% among 97,000;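 active = inhibition above the screen-wide mean plus 3 SD, cut at about 35% in these data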;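 note: 0% = median DMSO wells and 100% = median Neomycin B control wells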
Target sequence (P05866 whole entry, looked up): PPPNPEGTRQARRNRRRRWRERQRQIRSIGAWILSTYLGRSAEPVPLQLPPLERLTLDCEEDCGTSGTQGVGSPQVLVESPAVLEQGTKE
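assay system = Cy5-tagged RRE RNA duplex with fluorescein-tagged Rev peptide | incubation = 5 + 15 min at 25 °C | also added = labelled Rev peptide | measure = % inhibition of FRET ratio versus controls | benchmarks = DMSO wells as 0% and neomycin B wells as 100% inhibition | measured by = FRET fluorescence readout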
CYP2C19 activ: human CYP2C19 activators, primary screen, biochemical, luminescence; Cytochrome P450 2C19 (Homo sapiens), P33261; AID 1025, 2008; activation factor at 5 µM; 96,000 tested, under 10 active; recombinant CYP2C19, luciferin-H EGE luminescence; hits give high values; 0 = fully inhibited enzyme, 1 = untreated enzyme;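 active = activation factor of at least 2 at 5 µM in the primary screen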;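 note: 0 = wells with 2.5 mM tranylcypromine and 1 = vehicle-only wells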
Target sequence (P33261 whole entry, looked up): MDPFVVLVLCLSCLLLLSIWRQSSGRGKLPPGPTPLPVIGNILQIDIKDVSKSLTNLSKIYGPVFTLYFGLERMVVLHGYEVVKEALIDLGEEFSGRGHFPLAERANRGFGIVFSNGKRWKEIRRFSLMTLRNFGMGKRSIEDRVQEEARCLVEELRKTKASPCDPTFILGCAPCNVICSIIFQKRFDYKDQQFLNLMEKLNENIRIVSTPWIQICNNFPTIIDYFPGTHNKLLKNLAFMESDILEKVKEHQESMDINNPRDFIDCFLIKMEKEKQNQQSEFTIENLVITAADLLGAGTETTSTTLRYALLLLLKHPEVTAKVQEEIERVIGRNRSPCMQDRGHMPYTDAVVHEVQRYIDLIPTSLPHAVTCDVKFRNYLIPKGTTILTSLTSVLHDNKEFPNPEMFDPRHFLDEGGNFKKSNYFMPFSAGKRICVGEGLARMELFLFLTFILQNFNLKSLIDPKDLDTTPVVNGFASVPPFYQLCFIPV
Cav32 inh: Cav3.2 calcium influx blockers – cell-based, Fluo-4 calcium fluorescence, FDSS, MLSMR library, primary screen; Cav3.2-expressing cells; hits give low values; B-score at 10 µM; hit rate 4% among 100,000; AID 449739, 2010;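 active = single-dose well whose peak fluorescence ratio is a statistical outlier from its plate by either plate-standardised score or position-corrected B-score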
CYP2C19 inh: blockers of cytochrome P450 2C19 activity – biochemical, luminescence, ADME assay, primary screen; P33261; CYP2C19 Supersomes, luciferin-H EGE luminescence, 30 min; inhibition, % at 5 µM; hit rate 21% among 96,000;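 active = CYP2C19 inhibition above a set limit at 5 µM in the primary screen, cut at about 50% in these data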;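 note: plate controls were negative control wells for no effect and 2.5 mM tranylcypromine positive control for full effect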
CYP2C9 act: human CYP2C9 activators, primary screen, biochemical, luminescence. Cytochrome P450 2C9 (Homo sapiens), P11712. recombinant CYP2C9, luciferin-H conversion; hits give high values; factor 1 = untreated enzyme, 0 = blocked. activation factor at 5 µM. hit rate 1.4% among 96,000. AID 1024, 2008;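 active = activation factor of 2 or more for CYP2C9 at a 5 µM dose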;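 note: 0 = sulfaphenazole-blocked wells and 1 = vehicle-only wells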
CYP2C9 inh: blockers of cytochrome P450 2C9 activity – biochemical, luminescence, ADME assay, primary screen; P11712; CYP2C9 Supersomes, luciferin-H conversion; inhibition, % at 5 µM; hit rate 20% among 96,000; AID 777, 2007;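 active = blocking of liver enzyme CYP2C9 beyond about 50% at 5 µM, limit read from the data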
An asterisk follows results filed as active.

What do the screens show for `Cc1[nH]nc2c1C(=O)CC(C)(C)C2`?
HIV Rev-RRE inh: 4; CYP2C19 activ: 1; CYP2C19 inh: -2; CYP2C9 act: 1; CYP2C9 inh: 1

What do the screens show for `N#Cc1c2c(c(=S)n(-c3ccccc3)c1N)CCCC2`?
HIV Rev-RRE inh: 27; CYP2C19 activ: 0.8; Cav32 inh: -0.94; CYP2C19 inh: 22; CYP2C9 act: 0.4; CYP2C9 inh: 57*

Results for COc1ccccc1Oc1nc2c(c(=O)n(Cc3ccccc3F)c(=O)n2C)n1C ?
HIV Rev-RRE inh: 10; CYP2C19 activ: 0.4; Cav32 inh: 0.22; CYP2C19 inh: 60*; CYP2C9 act: 1.1; CYP2C9 inh: -10

How did COc1cc(CNn2cn[nH]c2=S)cc(Cl)c1OCc1ccccc1 do in these assays?
HIV Rev-RRE inh: 2; CYP2C19 activ: 0.2; Cav32 inh: -1.5; CYP2C19 inh: 82*; CYP2C9 act: 0.8; CYP2C9 inh: 23

What do the screens show for `O=C(NCCc1ccccc1)c1ccncc1`?
HIV Rev-RRE inh: 11; CYP2C19 activ: 0.2; Cav32 inh: 0.46; CYP2C19 inh: 78*; CYP2C9 act: 0.6; CYP2C9 inh: 38

Results for CC1C(O)=C(c2nc3ccccc3[nH]2)C(=N)N1c1ccccc1 (stereo not given) ?
HIV Rev-RRE inh: 7; CYP2C19 activ: 0.9; Cav32 inh: 0.042; CYP2C19 inh: 9; CYP2C9 act: 1; CYP2C9 inh: 2

How did COc1ccc(C(=O)NCCCc2nc3ccccc3n2Cc2ccccc2C)cc1OC do in these assays?
Cav32 inh: -2.4

Results for COc1ccc(-c2nc(-c3cccc(C)c3)nc(Cl)c2C#N)cc1 ?
HIV Rev-RRE inh: 0; CYP2C19 activ: 1; Cav32 inh: 0.24; CYP2C19 inh: 4; CYP2C9 act: 0.3; CYP2C9 inh: 69*

Results for O=S(=O)(NC1CCCCC1NS(=O)(=O)c1ccc(F)cc1)c1ccc(F)cc1 (stereo not given) ?
HIV Rev-RRE inh: -1; CYP2C19 activ: 0.4; Cav32 inh: -1.1; CYP2C19 inh: 62*; CYP2C9 act: 0.1; CYP2C9 inh: 87*

How did N#Cc1cc(C#N)c(N2CCN(c3cccc(Cl)n3)CC2)nc1N do in these assays?
HIV Rev-RRE inh: 5; CYP2C19 activ: 0; Cav32 inh: -1.7; CYP2C19 inh: 98*; CYP2C9 act: 0.6; CYP2C9 inh: 36

What do the screens show for `O=c1c2ccc(-c3nnc4n3-c3ccccc3SC4)cc2nc2n1CCCCC2`?
HIV Rev-RRE inh: 6

How did CCOC(=O)CCNC(=O)Nc1ccc2nc(C)n(Cc3cccc(Cl)c3)c(=O)c2c1 do in these assays?
HIV Rev-RRE inh: 8; CYP2C19 activ: 0.4; Cav32 inh: -2.7; CYP2C19 inh: 62*; CYP2C9 act: 0.2; CYP2C9 inh: 81*

Results for O=C1NC2(Nc3ccccc31)C(=O)Nc1ccccc12 (stereo not given) ?
HIV Rev-RRE inh: 6; CYP2C19 activ: 1; Cav32 inh: 0.44; CYP2C19 inh: -3; CYP2C9 act: 0.9; CYP2C9 inh: 9

How did COC(=O)c1ccccc1NC(=O)n1cc(C)cn1 do in these assays?
HIV Rev-RRE inh: 6; CYP2C19 activ: 1; Cav32 inh: -1.7; CYP2C19 inh: 2; CYP2C9 act: 0.9; CYP2C9 inh: 6

What do the screens show for `COc1ccc(C(=O)N=c2sc3c(C)ccc(OC)c3n2C)cc1`?
HIV Rev-RRE inh: -1; CYP2C19 activ: 0.7; Cav32 inh: -2.8; CYP2C19 inh: 30; CYP2C9 act: 0.5; CYP2C9 inh: 53*

How did CCCCCCc1nc2ccccc2c(=O)n1NC(=O)c1c(O)c2cccc3c2n(c1=O)CC3 do in these assays?
HIV Rev-RRE inh: 4

What do the screens show for `CC1Cc2ccccc2N1S(=O)(=O)c1cccc(C(=O)OCC(=O)NC2CCS(=O)(=O)C2)c1` (stereo not given)?
HIV Rev-RRE inh: 5; CYP2C19 activ: 0.4; Cav32 inh: 0.086; CYP2C19 inh: 60*; CYP2C9 act: 0.4; CYP2C9 inh: 63*

Results for CCC(=O)c1ccc(OCc2ccc(C(=O)OC)cc2)c(OC)c1 ?
HIV Rev-RRE inh: 5; CYP2C19 activ: 1.1; Cav32 inh: 0.54; CYP2C19 inh: -10; CYP2C9 act: 1.1; CYP2C9 inh: -7

Results for Cc1cc2c(cc(C(=O)NCc3cccnc3)n2Cc2ccc(Cl)cc2)o1 ?
CYP2C19 activ: 0.1; Cav32 inh: -2.3; CYP2C19 inh: 91*; CYP2C9 act: 0.1; CYP2C9 inh: 91*

Results for Cc1cccc(N(C(=O)CNC(=O)c2cccs2)C(C(=O)NC2CCCC2)c2cccnc2)c1 (stereo not given) ?
HIV Rev-RRE inh: 0; CYP2C19 activ: 0.7; Cav32 inh: -0.31; CYP2C19 inh: 26; CYP2C9 act: 0.8; CYP2C9 inh: 19

How did CCOc1ccc(S(=O)(=O)N2CCN(S(=O)(=O)c3ccc(OCC)cc3)C(C)C2)cc1 (stereo not given) do in these assays?
CYP2C19 activ: 0.8; Cav32 inh: 0.083; CYP2C19 inh: 19; CYP2C9 act: 0.8; CYP2C9 inh: 22

How did O=C(c1cn(-c2ccccc2)nc1-c1ccncc1)N1CCCCC1 do in these assays?
HIV Rev-RRE inh: 2; CYP2C19 activ: 0.5; Cav32 inh: 1; CYP2C19 inh: 52*; CYP2C9 act: 0.5; CYP2C9 inh: 48

How did CCC(c1nnnn1CCOC)N1CCN(c2cccc(C(F)(F)F)c2)CC1 (stereo not given) do in these assays?
HIV Rev-RRE inh: 9; CYP2C19 activ: 0.3; Cav32 inh: -0.018; CYP2C19 inh: 69*; CYP2C9 act: 0.4; CYP2C9 inh: 55*

How did C=CCn1c(=O)c2ccccc2n2c(SCC(=O)/C(C#N)=C(\C)N)nnc12 do in these assays?
HIV Rev-RRE inh: 3; CYP2C19 activ: 1.1; Cav32 inh: 0.99; CYP2C19 inh: -12; CYP2C9 act: 0.8; CYP2C9 inh: 15

How did CC(=O)Nc1ccc(S(=O)(=O)NC(CC(=O)NCCC2=CCCCC2)C(C)C)cc1 (stereo not given) do in these assays?
HIV Rev-RRE inh: 2; CYP2C19 activ: 0.1; Cav32 inh: 0.72; CYP2C19 inh: 95*; CYP2C9 act: 0.7; CYP2C9 inh: 32

How did Cc1ccccc1Nc1nc(N)nc(CSc2nnc(-c3ccccc3)n2C)n1 do in these assays?
HIV Rev-RRE inh: -5; CYP2C19 activ: 1.1; Cav32 inh: -0.15; CYP2C19 inh: -9; CYP2C9 act: 1; CYP2C9 inh: -4

What do the screens show for `Cc1c(C(=O)O)sc2nc3n(c(=O)c12)CCCCC3`?
HIV Rev-RRE inh: -1; CYP2C19 activ: 0.9; Cav32 inh: 0.47; CYP2C19 inh: 8; CYP2C9 act: 1.1; CYP2C9 inh: -7

How did CCC(C)(C)NC(=O)CN(C(=O)CCC(=O)Nc1cc(C)ccn1)c1ccc2c(c1)OCO2 do in these assays?
HIV Rev-RRE inh: 8; CYP2C19 activ: 0.4; Cav32 inh: -0.53; CYP2C19 inh: 58*; CYP2C9 act: 0.5; CYP2C9 inh: 50*

What do the screens show for `CC(C)(C)OC(=O)N1CCC(c2cc(=O)n3[nH]cc(C(=O)NC4CCCC4)c3n2)CC1`?
HIV Rev-RRE inh: 7; CYP2C19 activ: 0.6; Cav32 inh: 0.65; CYP2C19 inh: 39; CYP2C9 act: 0; CYP2C9 inh: 95*

Source: PubChem (several laboratories)
